Experimental data published in ChEMBL document CHEMBL4725239, “Design, synthesis and SAR study of bridged tricyclic pyrimidinone carboxamides as HIV-1 integrase inhibitors” (Bioorg Med Chem, 2020).

Tests used:
[1] = tested on: Human immunodeficiency virus 1; test: Antiviral activity against HIV1 harboring G140S/Q148H double mutant in presence of 10% FBS; format: functional, organism-based
Procedure, shortened: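 HIV-1 carrying G140S/Q148H double-mutant integrase; antiviral EC50 determined with 10% FBS in the medium.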

[2] = tested on: Human immunodeficiency virus 1; test: Antiviral activity against wild type HIV1 in presence of 10% FBS; format: functional, organism-based
[3] = tested on: Human immunodeficiency virus 1; test: Antiviral activity against HIV1 harboring Q148R mutant; format: functional, organism-based
[4] = Binding affinity to wild type HIV1 integrase; design: species or system Human immunodeficiency virus 1
[5] = Volume of distribution at steady state in Sprague-Dawley rat at 0.5 mg/kg, iv measured up to 4 hrs; format: ADME, organism-based; conditions: in vivo, read-out: Vdss
Procedure, shortened: (§1)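 Male Sprague-Dawley rats dosed IV with compound as a PEG-400/ethanol (90:10) solution. Plasma exposure was followed for 4 h, and Cmax, t1/2, clearance and Vss were derived from that profile.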

Integrase = Integrase (Human immunodeficiency virus 1, UniProt T1QYY3, G140S/Q148H); test: Binding affinity to […] HIV1 integrase G140S/Q148H mutant
[6] = Half life in Sprague-Dawley rat at 0.5 mg/kg, iv measured up to 4 hrs; format: ADME, organism-based; conditions: in vivo; procedure, shortened: as §1
[7] = Cmax in Sprague-Dawley rat at 0.5 mg/kg, iv measured up to 4 hrs; format: ADME, organism-based; design: route intravenous, dose 0.5 mg/kg, time <=4; conditions: in vivo; procedure, shortened: as §1
[8] = Clearance in Sprague-Dawley rat at 0.5 mg/kg, iv measured up to 4 hrs; format: ADME, organism-based; conditions: in vivo; procedure, shortened: as §1
[9] = Clearance in cynomolgus monkey at 1 mg/kg, iv; format: ADME, organism-based, Macaca fascicularis; conditions: in vivo
Procedure, shortened: (§2)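 Cynomolgus monkeys dosed IV or PO with compound formulated as a PEG-400/ethanol (90:10) solution. Oral bioavailability was taken from the PO versus IV exposure.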

[10] = tested on: Human immunodeficiency virus 1; test: Antiviral activity against HIV1 harboring G140S/Q148H double mutant in presence of HSA; format: functional, organism-based
[11] = Half life in cynomolgus monkey at 1 mg/kg, iv; format: ADME, organism-based, Macaca fascicularis; conditions: in vivo; procedure, shortened: as §2
[12] = Clearance in Sprague-Dawley rat at 1 mg/kg, iv measured up to 4 hrs; format: ADME, organism-based; conditions: in vivo; procedure, shortened: as §1
[13] = AUC in Beagle dog at 5 mg/kg, po; format: ADME, organism-based, Canis lupus familiaris; design: dose 5 mg/kg; conditions: in vivo
[14] = Clearance in Beagle dog at 1 mg/kg, iv; format: ADME, organism-based, Canis lupus familiaris; conditions: in vivo
[15] = Cmax in Sprague-Dawley rat at 1 mg/kg, iv measured up to 4 hrs; format: ADME, organism-based; design: route intravenous, dose 1 mg/kg, time <=4; conditions: in vivo; procedure, shortened: as §1
[16] = Half life in Sprague-Dawley rat at 1 mg/kg, iv measured up to 4 hrs; format: ADME, organism-based; conditions: in vivo; procedure, shortened: as §1
[17] = AUC in cynomolgus monkey at 5 mg/kg, po; format: ADME, organism-based, Macaca fascicularis; design: dose 5 mg/kg; conditions: in vivo; procedure, shortened: as §2
[18] = AUC in Sprague-Dawley rat at 5 mg/kg, po; format: ADME, organism-based; design: dose 5 mg/kg; conditions: in vivo
[19] = Oral bioavailability in cynomolgus monkey at 5 mg/kg; format: ADME, organism-based, Macaca fascicularis; conditions: in vivo; procedure, shortened: as §2
[20] = Ratio of EC50 for Antiviral activity against HIV1 harboring G140S/Q148H double mutant in presence of 10% FBS to EC50 for antiviral activity against HIV1 harboring G140S/Q148H double mutant in presence of HSA; format: functional, Human immunodeficiency virus 1
[21] = Volume of distribution at steady state in Sprague-Dawley rat at 1 mg/kg, iv measured up to 4 hrs; format: ADME, organism-based; conditions: in vivo, read-out: Vdss; procedure, shortened: as §1
[22] = Oral bioavailability in Beagle dog at 5 mg/kg; format: ADME, organism-based, Canis lupus familiaris; conditions: in vivo
[23] = Volume of distribution at steady state in Beagle dog at 1 mg/kg, iv; format: ADME, organism-based, Canis lupus familiaris; conditions: in vivo, read-out: Vdss
[24] = Volume of distribution at steady state in cynomolgus monkey at 1 mg/kg, iv; format: ADME, organism-based, Macaca fascicularis; conditions: in vivo, read-out: Vdss; procedure, shortened: as §2
[25] = Oral bioavailability in Sprague-Dawley rat at 5 mg/kg; format: ADME, organism-based; conditions: in vivo
[26] = Half life in Beagle dog at 1 mg/kg, iv; format: ADME, organism-based, Canis lupus familiaris; conditions: in vivo

For `Cc1cc(F)ccc1CNC(=O)c1nc2n(c(=O)c1O)CC1CCC2(NC(=O)C(=O)N(C)C)CC1`, which EC50 [1] is on record?
Its EC50 is 558 nM.

And the EC50 [2]?
Its EC50 is 1.3 nM.

Which EC50 [1] does the source give for `CCOC(=O)C(=O)NC12CCC(CC1)Cn1c2nc(C(=O)NCc2ccc(F)cc2)c(O)c1=O` here?
Its EC50 is over 8000 nM.

And the EC50 [2]?
The EC50 was 21 nM.

For `CN(C)C(=O)C(=O)NC12CCC(CC1)Cn1c2nc(C(=O)NCc2ccc(F)c(Cl)c2)c(O)c1=O`, which EC50 [1] is on record?
The EC50 was 6 nM.

What about the EC50 [2] of the same molecule?
The EC50 was 0.8 nM.

What does the source list for `CN(C)C(=O)C(=O)NC12CCC(CC1)Cn1c2nc(C(=O)NCc2ccc(F)c(F)c2)c(O)c1=O`?
EC50 [1]: 17 nM; EC50 [2]: 0.7 nM

For `CN(C)C(=O)CNC12CCC(CC1)Cn1c2nc(C(=O)NCc2ccc(F)cc2)c(O)c1=O`, which EC50 [1] is on record?
The EC50 was over 8000 nM.

What about the EC50 [2] of the same molecule?
The EC50 was 7 nM.

With `CN(C)C(=O)C(=O)NC12CCC(CC1)Cn1c2nc(C(=O)NCc2ccc(F)cc2F)c(O)c1=O` as the molecule, how does the EC50 [1] read?
The EC50 was 37 nM.

What about the EC50 [2] of the same molecule?
The EC50 was 0.7 nM.

With `CN(C)CC(=O)NC12CCC(CC1)Cn1c2nc(C(=O)NCc2ccc(F)cc2)c(O)c1=O` as the molecule, how does the EC50 [1] read?
The EC50 was over 8000 nM.

And the EC50 [2]?
The EC50 was 20 nM.

Which EC50 [1] does the source give for `CN(C)C(=O)C(=O)NC12CCC(CC1)Cn1c2nc(C(=O)NCc2ccc(F)cc2C(F)(F)F)c(O)c1=O` here?
Its EC50 is over 8000 nM.

What about the EC50 [2] of the same molecule?
Its EC50 is 8 nM.

What does the source list for `CN(C)C(=O)C(=O)NC12CCC(Cn3c1nc(C(=O)NCc1ccc(F)cc1)c(O)c3=O)C2` (stereo not drawn)?
EC50 [1]: 39 nM; EC50 [2]: 2 nM; EC50 [3]: 26 nM

Which results are given for `CN(C)C(=O)C(=O)NC12CCC(CC1)Cn1c2nc(C(=O)NCc2ccc(F)cc2Cl)c(O)c1=O`?
EC50 [1]: 1320 nM; EC50 [2]: 1.3 nM

What does the source list for `CN(C)C(=O)C(=O)NC12CCC(CC1)Cn1c2nc(C(=O)NCc2ccc(F)cc2S(C)(=O)=O)c(O)c1=O`?
EC50 [1]: > 8000 nM; EC50 [2]: 11 nM

With `CN(C)C(=O)C(=O)NC12CCC(CC1)n1c2nc(C(=O)NCc2ccc(F)cc2)c(O)c1=O` as the molecule, how does the EC50 [1] read?
Its EC50 is over 8000 nM.

And the EC50 [2]?
Its EC50 is 8 nM.

For `CN(C)C(=O)C(=O)NC12CCC(CC1)Cn1c2nc(C(=O)NCc2ccc(F)cc2)c(O)c1=O`, which EC50 [1] is on record?
The EC50 was 10 nM.

And the Ki [4]?
The Ki was 2 nM.

And the Vd [5]?
The Vd was 0.63 L/kg.

What about the EC50 [2] of the same molecule?
The EC50 was 1 nM.

What about the Ki (Integrase) of the same molecule?
The Ki was 17 nM.

What about the half-life [6] of the same molecule?
Its half-life is 0.45 h.

And the Cmax [7]?
The Cmax was 1.93 µM.

What about the clearance [8] of the same molecule?
The clearance was 30.5 mL/min/kg.

For `CN(C)C(=O)NC12CCC(CC1)Cn1c2nc(C(=O)NCc2ccc(F)cc2)c(O)c1=O`, which EC50 [1] is on record?
The EC50 was 361 nM.

What about the EC50 [2] of the same molecule?
Its EC50 is 14 nM.

Which EC50 [1] does the source give for `CC(C)C(=O)C(=O)NC12CCC(CC1)Cn1c2nc(C(=O)NCc2ccc(F)cc2)c(O)c1=O` here?
Its EC50 is 94 nM.

What about the EC50 [2] of the same molecule?
Its EC50 is 2 nM.

For `Cc1cc(CNC(=O)c2nc3n(c(=O)c2O)CC2CCC3(NC(=O)C(=O)N(C)C)CC2)ccc1F`, which EC50 [1] is on record?
Its EC50 is 3 nM.

What about the clearance [9] of the same molecule?
The clearance was 13.5 mL/min/kg.

What about the EC50 [10] of the same molecule?
The EC50 was 21 nM.

And the half-life [11]?
The half-life was 1.6 h.

And the Ki [4]?
The Ki was 2 nM.

What about the clearance [12] of the same molecule?
The clearance was 12.6 mL/min/kg.

What about the AUC [13] of the same molecule?
Its AUC is 20.8 µM·h.

What about the clearance [14] of the same molecule?
Its clearance is 7 mL/min/kg.

And the Cmax [15]?
The Cmax was 5.3 µM.

What about the half-life [16] of the same molecule?
Its half-life is 12.3 h.

What about the AUC [17] of the same molecule?
The AUC was 2.89 µM·h.

And the AUC [18]?
The AUC was 14.7 µM·h.

What about the EC50 [2] of the same molecule?
The EC50 was 0.7 nM.

And the bioavailability [19]?
The bioavailability was 23%.

What about the Ki (Integrase) of the same molecule?
Its Ki is 8 nM.

And the “Ratio EC50” value [20]?
The value was 7.

And the Vd [21]?
The Vd was 1.2 L/kg.

And the bioavailability [22]?
Its bioavailability is 83%.

What about the Vd [23] of the same molecule?
The Vd was 0.3 L/kg.

What about the Vd [24] of the same molecule?
Its Vd is 0.26 L/kg.

And the bioavailability [25]?
The bioavailability was 103%.

What about the half-life [26] of the same molecule?
Its half-life is 1.6 h.

Which results are given for `CNC(=O)c1cc(F)ccc1CNC(=O)c1nc2n(c(=O)c1O)CC1CCC2(NC(=O)C(=O)N(C)C)CC1`?
EC50 [1]: > 8000 nM; EC50 [2]: 60 nM

With `CN(C)C(=O)C(=O)NC12CCC(CC1)Cn1c2nc(C(=O)NCc2ccc(F)c(C(F)(F)F)c2)c(O)c1=O` as the molecule, how does the EC50 [1] read?
Its EC50 is 32 nM.

What about the EC50 [2] of the same molecule?
The EC50 was 1.4 nM.
